Here are results for 8 molecules from ChEMBL document CHEMBL1212775, “A novel class of meso-tetrakis-porphyrin derivatives exhibits potent activities against hepatitis C virus genotype 1b replicons in vitro” (Antimicrob Agents Chemother, 2010).

Structures are written as SMILES.

For one data set, the system named is CCRF-CEM. Briefly: Mitochondrial DNA toxicity in human CEM cells. Type of data set: cell-based. Put shortly:
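CEM cell lysates slot-blotted and hybridized with an mtDNA-specific probe, then reprobed with an Alu probe as internal control. Bands quantified by autoradiography and densitometry.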

Data set [1] is described as follows: Cytotoxicity against human Huh-7 cells by luminescence based cell viability assay.
Data set [2] relates to Human immunodeficiency virus 1. Briefly: Antiviral activity against Human immunodeficiency virus 1 3B virus infected in human MT2 cells assessed as inhibition of virus-induced cytopathic effect by colorimetry. In kind it is functional, organism-based. In short, it runs like this: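 MT-2 cells, 1 × 10^3 per well in triplicate, infected with HIV-1 IIIB at 0.1 TCID50/cell and cultured with compounds. Viral CPE quantified by MTT colorimetry after 5 days to estimate EC50.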

For another data set, the system named is MT2. The data set can be described thus: Cytotoxicity against human MT2 cells after 5 days by colorimetry. In kind it is cell-based. To be noted: MT2, 120 h. Put shortly:
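Uninfected MT-2 cells coincubated with compounds for 5 days. Cytotoxicity by colorimetric quantitation.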

For data set [3], the system named is Hepatitis C virus. Briefly: Antiviral activity against Hepatitis C virus genotype 1b Con1 infected in human Huh-luc/neo-ET replicon cells assessed as reduction of replicon luciferase signal after 72 hrs by luciferase reporter assay. In kind it is functional, organism-based, Hepacivirus hominis. In short, it runs like this:
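Replicon cells grown without G418, seeded at 5 × 10^3 per well, treated next day in duplicate with serial dilutions (DMSO control) at 37°C for 72 h. After a PBS wash, cells lysed in ice-cold passive lysis reagent and firefly luciferase RLU read as percent of compound-free control. EC50 by nonlinear regression of the dose-effect curve.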
A general note: In antiviral work, replicon cells carry a viral genome segment that copies itself.

The nature of data set [4]: Cytotoxicity against human HuH7 cells by luminescence based cell viability assay. Set-up: species or system Huh-7. Put shortly: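 Exponentially growing Huh-7 cells seeded at 1 × 10^4 per well and incubated with compounds for 3 days. Viability read by CellTiter-Glo luminescence, used for dark compounds that interfere with methylene blue absorbance at 595 nm. CC50 derived.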

Data set [5] relates to Hepatitis C virus. The data set can be described thus: Antiviral activity against Hepatitis C virus genotype 1b Con1 infected in human Huh-luc/neo-ET replicon cells assessed as reduction of replicon luciferase signal after 72 hrs by luciferase reporter assay in presence of 40% fetal bovine serum. Type of data set: functional, organism-based, Hepacivirus hominis. In short, it runs like this: (§1)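 Huh-luc/neo-ET cells without G418, incubated with serially diluted compounds in medium containing 5%, 10%, 20% or 40% (vol/vol) FBS. Firefly luciferase read after 72 h. EC50 from dose-effect curves. The 0% value is a theoretical EC50 extrapolated from the plot of EC50 versus serum level. Means ± SD of three independent experiments.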

The subject of data set [6] is Hepatitis C virus. The data set can be described thus: Antiviral activity against Hepatitis C virus genotype 1b Con1 infected in human Huh-luc/neo-ET replicon cells assessed as reduction of replicon luciferase signal after 72 hrs by luciferase reporter assay in presence of 10% fetal bovine serum. Type of data set: functional, organism-based, Hepacivirus hominis. In short, it runs like this: as §1

In another data set the test system is Hepatitis B virus. Briefly: Antiviral activity against Hepatitis B virus infected in human 2.2.15 cells assessed as reduction of […] after 72 hrs by southern DNA hybridization method. To be noted: HepG2 2.2.15, 72 h. In kind it is functional, organism-based.
The target of a further data set is Cytochrome c (Homo sapiens, UniProt P99999). The data set can be described thus: Binding affinity to Cytochrome C.
Data set [7] concerns Hepatitis C virus. The data set can be described thus: Antiviral activity against Hepatitis C virus genotype 1b Con1 infected in human Huh-luc/neo-ET replicon cells assessed as reduction of replicon luciferase signal after 72 hrs by luciferase reporter assay in presence of 5% fetal bovine serum. Type of data set: functional, organism-based, Hepacivirus hominis. In short, it runs like this: as §1

Data set [8] relates to Hepatitis C virus. Briefly: Antiviral activity against Hepatitis C virus genotype 1b Con1 infected in human Huh-luc/neo-ET replicon cells assessed as reduction of replicon luciferase signal after 72 hrs by luciferase reporter assay in presence of 20% fetal bovine serum. Type of data set: functional, organism-based, Hepacivirus hominis. Put shortly:
as §1

Data set [9] has as its system Hepatitis C virus. The data set can be described thus: Antiviral activity against Hepatitis C virus genotype 1b Con1 infected in human Huh-luc/neo-ET replicon cells assessed as reduction of replicon luciferase signal after 72 hrs by luciferase reporter assay in presence of 0% fetal bovine serum. In kind it is functional, organism-based, Hepacivirus hominis. In short, it runs like this:
as §1

Data set [10] deals with Hepatitis C virus. The data set can be described thus: Antiviral activity against Hepatitis C virus genotype 2a JFH1 infected in human YSGR-JFH replicon cells assessed as inhibition of virus RNA level after 72 hrs by quantitative RT-PCR. In kind it is functional, organism-based, Hepacivirus hominis. To be noted: subtype 2a JFH1, 72 h. Put shortly: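 YSGR-JFH genotype 2a subgenomic replicon cells (maintained with 400 μg/ml G418), 1 × 10^5 per well, incubated with DMSO, serially varied compound, or IFN-α-2a for 72 h. HCV RNA by qRT-PCR normalized to β-actin, as percent of mock-treated control. Mean ± SD of three independent experiments.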

Cytochrome c, sequence (P99999 whole entry): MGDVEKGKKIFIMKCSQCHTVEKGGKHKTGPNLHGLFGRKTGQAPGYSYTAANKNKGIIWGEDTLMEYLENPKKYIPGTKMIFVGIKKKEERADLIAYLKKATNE

Take `O=C(O)c1cc(C(=O)O)cc(-c2c3nc(c(-c4cc(C(=O)O)cc(C(=O)O)c4)c4ccc([nH]4)c(-c4cc(C(=O)O)cc(C(=O)O)c4)c4nc(c(-c5cc(C(=O)O)cc(C(=O)O)c5)c5ccc2[nH]5)C=C4)C=C3)c1`: the IC50 – broadly, the concentration needed to halve the response being measured – in the data set on CCRF-CEM came out at 25 µM. Besides, the CC50 (in [1]; with MT2; in data set [4]) was over 50 µM throughout. The figures for the EC50 (in data set [2]; with Hepatitis C virus [3]) were over 100 µM and 13.6 µM, respectively.
As for `O=C(O)c1ccc(-c2ccc(-c3c4nc(c(-c5ccc(-c6ccc(C(=O)O)cc6)cc5)c5ccc([nH]5)c(-c5ccc(-c6ccc(C(=O)O)cc6)cc5)c5ccc([nH]5)c(-c5ccc(-c6ccc(C(=O)O)cc6)cc5)c5nc3C=C5)C=C4)cc2)cc1`, the EC50 (in general, the concentration that produces a half-maximal response) in the data set on Hepatitis C virus [5] was 1.48 µM; in the data set with Hepatitis C virus [6] it was 0.877 µM; in the data set with Hepatitis B virus, over 10 µM; in [2], over 25 µM; in the data set on Hepatitis C virus [7], 0.633 µM; in the data set on Hepatitis C virus [8] it was 1.21 µM. Also, the EC50 came to 0.877 µM in the data set on Hepatitis C virus [3] and 0.38 µM in the data set with Hepatitis C virus [9]. In the data set with CCRF-CEM, this molecule came in with an IC50 of 6 µM. Besides, the CC50 (as a rule, the concentration giving 50% cytotoxicity) in data set [1] came to 18.6 µM; with MT2, 25 µM; in [4], 32.2 µM. Besides, at Cytochrome c, the Kd (commonly a measure of binding affinity in units of concentration) worked out at 17 µM.
As for `COC(=O)[C@H](CC(=O)O)NC(=O)c1cc(C(=O)N[C@@H](CC(=O)O)C(=O)OC)cc(-c2ccc(-c3c4nc(c(-c5ccc(-c6cc(C(=O)N[C@@H](CC(=O)O)C(=O)OC)cc(C(=O)N[C@@H](CC(=O)O)C(=O)OC)c6)cc5)c5ccc([nH]5)c(-c5ccc(-c6cc(C(=O)N[C@@H](CC(=O)O)C(=O)OC)cc(C(=O)N[C@@H](CC(=O)O)C(=O)OC)c6)cc5)c5nc(c(-c6ccc(-c7cc(C(=O)N[C@@H](CC(=O)O)C(=O)OC)cc(C(=O)N[C@@H](CC(=O)O)C(=O)OC)c7)cc6)c6ccc3[nH]6)C=C5)C=C4)cc2)c1`, the EC50 with Hepatitis B virus is over 10 µM; in data set [2], 4.1 µM; with Hepatitis C virus [3] it was 2.5 µM. In the data set with CCRF-CEM, this molecule showed a concentration for half-maximal inhibition (IC50) of 10 µM. This molecule returned a Kd at Cytochrome c of 1.7 µM. Besides, the CC50 in the data set with MT2 is over 25 µM; in data set [4], 12.5 µM.
As to `O=C(O)CNC(=O)c1cc(C(=O)NCC(=O)O)cc(-c2ccc(-c3c4nc(c(-c5ccc(-c6cc(C(=O)NCC(=O)O)cc(C(=O)NCC(=O)O)c6)cc5)c5ccc([nH]5)c(-c5ccc(-c6cc(C(=O)NCC(=O)O)cc(C(=O)NCC(=O)O)c6)cc5)c5nc(c(-c6ccc(-c7cc(C(=O)NCC(=O)O)cc(C(=O)NCC(=O)O)c7)cc6)c6ccc3[nH]6)C=C5)C=C4)cc2)c1`, the figures for the EC50 (in the data set on Hepatitis B virus; in data set [2]; with Hepatitis C virus [3]) were over 10 µM, 1.05 µM and over 12.5 µM, respectively. Besides, half-maximal inhibition in the data set with CCRF-CEM (IC50) required 12.5 µM. In addition, the CC50 in data set [1] is over 50 µM; with MT2 it was 15 µM; in [4], 12.5 µM.
For the molecule `O=C(O)c1cccc(-c2ccc(-c3c4nc(c(-c5ccc(-c6cccc(C(=O)O)c6)cc5)c5ccc([nH]5)c(-c5ccc(-c6cccc(C(=O)O)c6)cc5)c5nc(c(-c6ccc(-c7cccc(C(=O)O)c7)cc6)c6ccc3[nH]6)C=C5)C=C4)cc2)c1`, the EC50 was over 20 µM in the data set on Hepatitis B virus, over 25 µM in data set [2] and 0.764 µM in the data set on Hepatitis C virus [3]. Moreover, in the data set with CCRF-CEM, half-maximal inhibition (IC50) required 22 µM. The CC50 in data set [1] is 42.3 µM; in the data set on MT2, over 25 µM; in [4] it was 13 µM.
`O=C(O)CNC(=O)c1ccc(-c2c3nc(c(-c4ccc(C(=O)NCC(=O)O)cc4)c4ccc([nH]4)c(-c4ccc(C(=O)NCC(=O)O)cc4)c4nc(c(-c5ccc(C(=O)NCC(=O)O)cc5)c5ccc2[nH]5)C=C4)C=C3)cc1`: the EC50 in the data set with Hepatitis B virus is over 10 µM; in data set [2] it was over 25 µM; with Hepatitis C virus [3] it was 1.8 µM. This molecule also gave an IC50 with CCRF-CEM of 15 µM. The values for the CC50 (in data set [1]; in the data set on MT2; in data set [4]) were 27 µM, 3.2 µM and over 50 µM, respectively.
On to `O=C(O)CNC(=O)c1ccc(-c2ccc(-c3c4nc(c(-c5ccc(-c6ccc(C(=O)NCC(=O)O)cc6)cc5)c5ccc([nH]5)c(-c5ccc(-c6ccc(C(=O)NCC(=O)O)cc6)cc5)c5nc(c(-c6ccc(-c7ccc(C(=O)NCC(=O)O)cc7)cc6)c6ccc3[nH]6)C=C5)C=C4)cc2)cc1`, for which the EC50 is over 20 µM with Hepatitis B virus, 1.5 µM in [2] and 0.148 µM in the data set on Hepatitis C virus [3]. In addition, in the data set on CCRF-CEM, the IC50 was over 50 µM. The CC50 in data set [1] is over 50 µM; in the data set with MT2 it was 13 µM; in [4], over 50 µM.
Turning to `O=C(O)c1ccc(-c2c3nc(c(-c4ccc(C(=O)O)cc4)c4ccc([nH]4)c(-c4ccc(C(=O)O)cc4)c4ccc([nH]4)c(-c4ccc(C(=O)O)cc4)c4nc2C=C4)C=C3)cc1`, the EC50 with Hepatitis C virus [5] was 0.948 µM; in the data set on Hepatitis C virus [6], 0.243 µM; in the data set on Hepatitis B virus, over 10 µM; in data set [2] it was over 25 µM; in the data set on Hepatitis C virus [7] it was 0.124 µM; in the data set on Hepatitis C virus [8], 0.513 µM. In addition, the EC50 in the data set with Hepatitis C virus [3] stood at 0.243 µM; in the data set on Hepatitis C virus [10] it was 1.9 µM; in the data set on Hepatitis C virus [9], 0.0482 µM. In the data set with CCRF-CEM, this molecule registered a 50% inhibitory concentration (IC50) of over 50 µM. Also, the CC50 in data set [1] is over 50 µM; in the data set with MT2, over 25 µM; in [4], over 50 µM. Besides, the dissociation constant Kd on Cytochrome c is 0.95 µM.
